ChEMBL document CHEMBL1166014, “Targeting efflux pumps-In vitro investigations with acridone derivatives and identification of a lead molecule for MDR modulation” (Bioorg Med Chem, 2010)
Converted amounts (≈) assume the structure as drawn. The source made the active and inactive calls. The calls are words filed in the database; no cut-off is given here.

Tests used:
[1] = Binding affinity to P-gp at 5 uM after 30 mins by spectrophotometry
How it was run: (§1)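 P-gp vesicles from DC-3F/ADX MDR cells; basal MgATP hydrolysis measured by PK/LDH-coupled NADH oxidation (PEP, NADH), with non-specific ATPase inhibitor; vesicles 5 min at 37 °C, compound added (final 0.05, 0.5, 5 µM) 5 min, MgATP then 20 min at 37 °C; A340 read twice 20 min apart; triplicate; verapamil, vinblastine, progesterone references.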

[2] = Binding affinity to P-gp at 0.5 uM after 30 mins by spectrophotometry; how it was run: as §1
[3] = Binding affinity to P-gp at 0.05 uM after 30 mins by spectrophotometry; how it was run: as §1
[4] = test system: ATP; assay: Binding affinity to ATP at 50 uM in HEPES buffer of pH 7.2 by spectrophotometry
How it was run: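 UV-vis titration: compound held constant at 50 µM in HEPES pH 7.2, titrated with NaATP (from 10^-2 M stock) over 0–3 equiv; absorbance change followed; binding constant from Benesi–Hildebrand plot.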

[5] = Binding affinity to Mg2+ at 100 uM in HEPES buffer of pH 7.2 by spectrophotometry
How it was run: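 Compound at 10^-4 M in 10^-2 M HEPES pH 7.2 titrated with Mg²⁺ (0–0.5 × 10^-4 M); absorbance changes at 270–310, 390–415 and 320–340 nm monitored; binding constant by Benesi–Hildebrand equation.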

[6] = test system: Candida albicans; assay: Antifungal activity at Candida albicans CAI4 after 48 hrs by ELISA; format: functional; details: CAI4, 48 h
How it was run: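 Broth microdilution; CAI4 streaked on YEPD, 30 °C 24 h; compounds serially diluted twofold in YEPD, solvent diluted alongside; growth control column; 30 °C 48 h; OD600 on plate reader; MIC80 = concentration giving 80% growth inhibition vs no-compound growth.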

[7] = Binding affinity to P-gp assessed as increase in basal protein activity at 5 uM after 30 mins by spectrophotometry; how it was run: as §1
[8] = Binding affinity to P-gp assessed as increase in basal protein activity at 0.5 uM after 30 mins by spectrophotometry; how it was run: as §1
[9] = Binding affinity to P-gp assessed as increase in basal protein activity at 0.05 uM after 30 mins by spectrophotometry; how it was run: as §1
[10] = test system: Candida albicans; assay: Antifungal activity at Candida albicans CAI4 assessed as inhibition of fungal growth at 0.9 mg/ml after 48 hrs by spot assay; format: functional, organism-based
How it was run: (§2)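 Spot assay on YEPD-agar plates containing compound (with Congo red or calcofluor white where applicable); solvent (MeOH/DMSO 1:1) and YEPD-only control plates; CAI4 primary culture 16 h, secondary 5 h at 30 °C from 4% inoculum, diluted in 0.9% saline; 10⁵ to 10⁰ cells spotted; 30 °C 48 h, growth scored.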

[11] = test system: Candida albicans; assay: Antifungal activity at Candida albicans CAI4 assessed as inhibition of fungal growth at 1 mg/ml after 48 hrs by spot assay; format: functional, organism-based; how it was run: as §2
[12] = test system: Candida albicans; assay: Effect of membrane integrity of Candida albicans CAI4 at 800 ug/ml after 48 hrs by spot assay in presence of 300 ug/ml congo red; format: functional, organism-based; how it was run: as §2
[13] = test system: Candida albicans; assay: Effect of membrane integrity of Candida albicans CAI4 at 800 ug/ml after 48 hrs by spot assay in presence of 300 ug/ml calcofluor white; format: functional, organism-based; how it was run: as §2
[14] = target: Multidrug resistance protein CDR1 (Candida albicans) (UniProt P43071); assay: Modulation of CDR1-mediated rhodamine 6G accumulation in Candida albicans CAI4 assessed as inhibition of fungal growth at 800 ug/ml after 48 hrs by spot assay
How it was run: (§3)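 Spot assay: CAI4 grown in YEPD at 30 °C (16 h primary, 5 h secondary), diluted in 0.9% saline and spotted as 10⁵–10⁰ cells on YEPD agar containing compound plus R6G; solvent (MeOH/DMSO 1:1) and YEPD-only control plates; growth scored after 48 h at 30 °C.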

[15] = target: T1, Multidrug resistance protein CDR2 (Candida albicans (strain SC5314 / ATCC MYA-2876) (Yeast)) (UniProt P78595); assay: Modulation of CDR2-mediated rhodamine 6G accumulation in Candida albicans CAI4 assessed as inhibition of fungal growth at 800 ug/ml after 48 hrs by spot assay; how it was run: as §3
T1 sequence (whole entry): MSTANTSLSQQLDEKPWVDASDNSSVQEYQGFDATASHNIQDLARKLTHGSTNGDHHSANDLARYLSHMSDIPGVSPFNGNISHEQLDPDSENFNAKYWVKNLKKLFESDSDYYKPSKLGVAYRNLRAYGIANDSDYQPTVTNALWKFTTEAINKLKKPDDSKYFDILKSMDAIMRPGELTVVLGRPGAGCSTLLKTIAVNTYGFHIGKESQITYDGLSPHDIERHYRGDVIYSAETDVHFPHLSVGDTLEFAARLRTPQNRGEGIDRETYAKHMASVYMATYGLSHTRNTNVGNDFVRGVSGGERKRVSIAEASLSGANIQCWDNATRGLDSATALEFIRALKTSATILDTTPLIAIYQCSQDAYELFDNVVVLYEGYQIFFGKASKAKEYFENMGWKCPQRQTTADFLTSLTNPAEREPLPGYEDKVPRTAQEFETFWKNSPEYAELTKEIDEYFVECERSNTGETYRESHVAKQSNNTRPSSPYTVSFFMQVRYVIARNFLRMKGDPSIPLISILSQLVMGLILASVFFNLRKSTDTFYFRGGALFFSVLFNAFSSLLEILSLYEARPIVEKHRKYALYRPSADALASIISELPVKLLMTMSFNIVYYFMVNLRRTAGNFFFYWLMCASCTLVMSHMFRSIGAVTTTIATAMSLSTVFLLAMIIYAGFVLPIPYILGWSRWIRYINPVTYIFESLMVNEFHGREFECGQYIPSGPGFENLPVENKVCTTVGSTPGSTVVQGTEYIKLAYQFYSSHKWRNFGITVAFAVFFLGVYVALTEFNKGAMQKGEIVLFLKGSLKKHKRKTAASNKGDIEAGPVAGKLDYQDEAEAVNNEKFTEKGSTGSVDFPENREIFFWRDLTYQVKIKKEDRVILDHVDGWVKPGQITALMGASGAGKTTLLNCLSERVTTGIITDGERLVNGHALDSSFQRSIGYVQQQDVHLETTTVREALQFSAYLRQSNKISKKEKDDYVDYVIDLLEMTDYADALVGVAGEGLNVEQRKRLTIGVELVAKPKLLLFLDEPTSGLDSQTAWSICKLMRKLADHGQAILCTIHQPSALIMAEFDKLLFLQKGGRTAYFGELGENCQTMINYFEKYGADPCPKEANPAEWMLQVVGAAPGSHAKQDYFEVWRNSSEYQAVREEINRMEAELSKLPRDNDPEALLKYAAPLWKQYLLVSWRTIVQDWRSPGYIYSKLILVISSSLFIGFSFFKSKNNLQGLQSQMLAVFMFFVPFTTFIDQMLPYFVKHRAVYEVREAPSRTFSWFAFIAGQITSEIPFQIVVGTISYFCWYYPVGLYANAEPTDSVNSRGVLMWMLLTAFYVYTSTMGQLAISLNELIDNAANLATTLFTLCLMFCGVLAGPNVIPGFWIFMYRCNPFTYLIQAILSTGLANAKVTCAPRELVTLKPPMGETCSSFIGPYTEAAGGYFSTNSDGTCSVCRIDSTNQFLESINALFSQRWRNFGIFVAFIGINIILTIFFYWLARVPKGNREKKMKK

[16] = target: Multidrug resistance protein CDR1 (Candida albicans) (UniProt P43071); assay: Modulation of CDR1-mediated rhodamine 6G accumulation in Candida albicans CAI4 assessed as increase in R6G influx at 800 ug/ml after 180 mins by spectrofluorimetry
How it was run: (§4)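 C. albicans CAI4 secondary culture (YEPD, 30 °C, ~5 h) washed in PBS, 2% suspension in PBS with 2 mM 2-deoxyglucose rocked 2 h; compound added at 800 µg/ml (MeOH/DMSO 1:1 solvent control), then R6G; aliquots over 0–180 min centrifuged, R6G left in supernatant measured as OD527.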

[17] = target: T1, Multidrug resistance protein CDR2 (Candida albicans (strain SC5314 / ATCC MYA-2876) (Yeast)); assay: Modulation of CDR2-mediated rhodamine 6G accumulation in Candida albicans CAI4 assessed as increase in R6G influx at 800 ug/ml after 180 mins by spectrofluorimetry; how it was run: as §4
[18] = target: Multidrug resistance protein CDR1 (Candida albicans) (UniProt P43071); assay: Inhibition of CDR1-mediated efflux of rhodamine 6G in Candida albicans CAI4 at 800 ug/ml up to 60 mins by spectrofluorimetry in presence of 2 mM 2-deoxyglucose treated for 2 hrs before compound addition
How it was run: (§5)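 C. albicans CAI4 secondary culture (YEPD, 30 °C, ~5 h) washed in PBS, 2% cell suspension de-energised with 2 mM 2-deoxyglucose on rocker 2 h; R6G loaded, cells pelleted, washed, resuspended in PBS with or without 2% glucose; compound at 800 µg/ml with MeOH/DMSO 1:1 solvent control; supernatant R6G fluorescence read (ex 529, em 553 nm) over time.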

[19] = target: T1, Multidrug resistance protein CDR2 (Candida albicans (strain SC5314 / ATCC MYA-2876) (Yeast)); assay: Inhibition of CDR2-mediated efflux of rhodamine 6G in Candida albicans CAI4 at 800 ug/ml up to 60 mins by spectrofluorimetry in presence of 2 mM 2-deoxyglucose treated for 2 hrs before compound addition; how it was run: as §5
[20] = test system: Candida albicans; assay: Antifungal activity at Candida albicans CAI4 assessed as reduction in colony formation at 0.9 mg/ml after 48 hrs by spot assay; format: functional, organism-based; how it was run: as §2
[21] = test system: Candida albicans; assay: Antifungal activity at Candida albicans CAI4 assessed as reduction in colony formation at 1 mg/ml after 48 hrs by spot assay; format: functional, organism-based; how it was run: as §2
[22] = Partition coefficient, log P of the compound; format: physicochemical; details: octanol/water

Sequence of Multidrug resistance protein CDR1 (Candida albicans) (P43071 whole entry, looked up): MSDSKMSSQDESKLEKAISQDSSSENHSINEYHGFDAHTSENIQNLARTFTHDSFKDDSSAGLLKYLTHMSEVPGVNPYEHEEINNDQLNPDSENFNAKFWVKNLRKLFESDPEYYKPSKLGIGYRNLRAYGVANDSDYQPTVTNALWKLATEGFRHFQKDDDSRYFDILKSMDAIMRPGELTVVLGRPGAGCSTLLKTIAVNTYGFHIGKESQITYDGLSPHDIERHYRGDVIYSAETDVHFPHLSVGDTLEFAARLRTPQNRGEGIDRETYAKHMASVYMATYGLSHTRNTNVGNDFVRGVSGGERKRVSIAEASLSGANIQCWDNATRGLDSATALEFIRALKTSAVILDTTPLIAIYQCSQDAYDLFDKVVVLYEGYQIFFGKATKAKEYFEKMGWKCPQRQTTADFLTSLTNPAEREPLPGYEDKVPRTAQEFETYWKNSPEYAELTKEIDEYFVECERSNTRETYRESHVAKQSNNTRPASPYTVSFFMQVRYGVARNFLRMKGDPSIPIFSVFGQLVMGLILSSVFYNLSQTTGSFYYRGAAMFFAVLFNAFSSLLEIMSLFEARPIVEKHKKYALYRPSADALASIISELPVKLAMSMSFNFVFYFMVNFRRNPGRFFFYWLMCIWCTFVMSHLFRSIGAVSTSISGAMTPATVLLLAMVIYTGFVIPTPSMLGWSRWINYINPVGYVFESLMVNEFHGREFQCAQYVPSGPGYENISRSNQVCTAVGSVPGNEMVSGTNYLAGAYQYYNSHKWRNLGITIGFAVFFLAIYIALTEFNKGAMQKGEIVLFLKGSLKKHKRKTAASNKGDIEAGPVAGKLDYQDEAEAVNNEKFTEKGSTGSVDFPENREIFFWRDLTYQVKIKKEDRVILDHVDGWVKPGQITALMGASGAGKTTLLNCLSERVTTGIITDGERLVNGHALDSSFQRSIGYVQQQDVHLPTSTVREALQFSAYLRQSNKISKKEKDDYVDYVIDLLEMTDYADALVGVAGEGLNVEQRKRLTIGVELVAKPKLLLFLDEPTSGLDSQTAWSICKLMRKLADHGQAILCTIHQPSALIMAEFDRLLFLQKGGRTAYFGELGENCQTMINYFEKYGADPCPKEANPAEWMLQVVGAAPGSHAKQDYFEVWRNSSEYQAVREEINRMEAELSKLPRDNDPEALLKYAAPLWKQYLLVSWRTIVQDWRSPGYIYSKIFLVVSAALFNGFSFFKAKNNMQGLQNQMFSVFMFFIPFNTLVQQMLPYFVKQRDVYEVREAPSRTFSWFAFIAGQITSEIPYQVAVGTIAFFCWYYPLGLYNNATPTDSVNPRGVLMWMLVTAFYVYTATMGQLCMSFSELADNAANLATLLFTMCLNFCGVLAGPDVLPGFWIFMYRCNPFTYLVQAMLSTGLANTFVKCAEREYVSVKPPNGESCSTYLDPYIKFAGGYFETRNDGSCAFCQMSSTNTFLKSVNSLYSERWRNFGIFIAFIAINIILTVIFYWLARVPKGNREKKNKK

Row | SMILES | RBA [1] | RBA [2] | RBA [3] | Ka [4] | Ka [5] | MIC80 [6] | Activity [7] | Activity [8] | Activity [9] | other results
1 | COc1ccc(CCN(C)CCCC(C#N)(c2ccc(OC)c(OC)c2)C(C)C)cc1OC (stereo unspecified) | 2.8 | 2.01 | 1.11 | – | – | – | – | – | – | –
2 | O=c1c2ccccc2n(CC(O)CN2CCCC2)c2c(Cl)cccc12 (stereo unspecified) | – | – | – | 6.57 ×10⁵ /M | 0.95 ×10⁵ /M | > 3000 µg/mL | – | – | – | –
3 | O=c1c2ccccc2n(CC(O)CN2CCCCC2)c2c(Cl)cccc12 (stereo unspecified) | – | – | – | 5 ×10⁵ /M | 1.48 ×10⁵ /M | > 3000 µg/mL | – | – | – | –
4 | O=C(O)c1cccc2c(=O)c3ccccc3n(CC(O)CN3CCCCC3)c12 (stereo unspecified) | 2.44 | 1.66 | 1.57 | inactive | 19.7 ×10⁵ /M | – | 144% | 66% | 57% | –
5 | CCN(CC)CC(O)Cn1c2ccccc2c(=O)c2cccc(Cl)c21 (stereo unspecified) | – | – | – | 7.9 ×10⁵ /M | 0.39 ×10⁵ /M | 1500 µg/mL (≈ 4.18 mM) | – | – | – | –
6 | CC(=O)[C@H]1CC[C@H]2[C@@H]3CCC4=CC(=O)CC[C@]4(C)[C@H]3CC[C@]12C | 1.42 | 1.11 | 1 | – | – | – | – | – | – | –
7 | CCN(CC)CC(O)Cn1c2ccccc2c(=O)c2cccc(C(=O)O)c21 (stereo unspecified) | 2.12 | 1.7 | 1.65 | inactive | 7.74 ×10⁵ /M | – | 112% | 70% | 65% | –
8 | O=c1c2ccccc2n(CC(O)CN2CCC(N3CCCCC3)CC2)c2c(Cl)cccc12 (stereo unspecified) | – | – | – | 11 ×10⁵ /M | 18.6 ×10⁵ /M | > 3000 µg/mL | – | – | – | –
9 | O=C(O)c1cccc2c(=O)c3ccccc3n(CC(O)CN3CCCC3)c12 (stereo unspecified) | 2 | 1.85 | 1.6 | inactive | 1.5 ×10⁵ /M | 781 µg/mL (≈ 2.13 mM) | 100% | 85% | 60% | inhibition [10]: inactive; inhibition [11]: inactive; inhibition [12]: inactive; inhibition [13]: inactive; inhibition [14]: Active; inhibition [15]: Active; inhibition [16]: Active; inhibition [17]: Active; inhibition [18]: Active; inhibition [19]: Active; inhibition [20]: Active; inhibition [21]: Active
10 | CC(C)N(CC(O)Cn1c2ccccc2c(=O)c2cccc(Cl)c21)C(C)C (stereo unspecified) | – | – | – | 1.42 ×10⁵ /M | 2.2 ×10⁵ /M | > 3000 µg/mL | – | – | – | –
11 | CC(C)N(CC(O)Cn1c2ccccc2c(=O)c2cccc(C(=O)O)c21)C(C)C (stereo unspecified) | 2.05 | 1.6 | 1.53 | inactive | 2 ×10⁵ /M | – | 105% | 60% | 53% | –
12 | CC[C@]1(O)C[C@@H]2CN(CCc3c([nH]c4ccccc34)[C@@](C(=O)OC)(c3cc4c(cc3OC)N(C)[C@H]3[C@@](O)(C(=O)OC)[C@H](OC(C)=O)[C@]5(CC)C=CCN6CC[C@]43[C@@H]65)C2)C1 | 1.21 | 1.37 | 0.98 | – | – | – | – | – | – | –
13 | O=C(O)c1cccc2c(=O)c3ccccc3n(CC(O)CN3CCOCC3)c12 (stereo unspecified) | 2.66 | 2 | 1.63 | inactive | 3.82 ×10⁵ /M | – | 166% | 100% | 63% | logP [22]: 0.6
14 | O=c1c2ccccc2n(CC(O)CN2CCOCC2)c2c(Cl)cccc12 (stereo unspecified) | – | – | – | 4.08 ×10⁵ /M | 17.1 ×10⁵ /M | > 3000 µg/mL | – | – | – | –
